Shown is part of a subset that was picked to be rich in hits.
Avidin fluor – green autofluorescence of compounds with avidin beads – biophysical, 488/530 nm, flow cytometry, artefact control, profiling panel; fluorescence (KMESF) at 10 µM; compound fluorescence 488/530 nm; hits give high values; 220,000 compounds, 0.38% hits; in the data active = fluorescence above about 47
GSH bead fluor – compound fluorescence on glutathione beads, profiling panel, artefact control, biophysical, 488/530 nm, flow cytometry | GSH beads flow cytometry, compound fluorescence 488/530 nm; hits give high values | fluorescence (KMESF) at 10 µM | 190,000 compounds, 0.25% hits | AID 1776, 2009; in the data active = fluorescence above about 89;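 note: glutathione beads carrying GST-tagged Bcl family fusion proteins plus one bare bead set; values are compound well signal with DMSO vehicle wells as background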
ABCB1 block – ABCB1 efflux pump inhibitors, primary screen, cell-based, multiplex, flow cytometry, ABCG2 counter-screen. ATP-dependent translocase ABCB1 (Homo sapiens), P08183. CCRF-Adr cells, JC-1 efflux. inhibition, % at 6.6 µM. 190,000 compounds, 0.067% hits; in the data active = inhibition above about 40%;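 note: 0% = vehicle and 100% = reference inhibitor; higher value means more JC-1 retained so stronger ABCB1 efflux block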
PKD1 inh – inhibitors of human PKD1 kinase, biochemical, fluorescence polarization; Serine/threonine-protein kinase D1 (Homo sapiens), Q15139; PKD1 kinase fluorescence polarization assay; inhibition, % (concentration not given with the values); 200,000 compounds, 0.056% hits
ABCG2 block – ABCG2 efflux pump inhibitors, primary screen, multiplex with ABCB1, IgMXP3 cells, flow cytometry. inhibition, % at 6.6 µM. 190,000 compounds, 0.1% hits. Broad substrate specificity ATP-binding cassette transporter ABCG2 (Homo sapiens), Q9UNQ0. JC-1 efflux. AID 1325, 2008;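 active = inhibition above 80%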;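 note: 0% = DMSO and 100% = nicardipine control wells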
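Assay system – ABCG2 IgMXP3 and barcoded ABCB1 CCRF-Adr cell mix · Input – 3 million cells/mL in well · Reagent – JC-1 fluorescent substrate · Compound – single test compound dose, 6.6 µM final · Timing – 10 min exposure at 25 °C with rotation, no wash · Detection – flow cytometry of retained JC-1 fluorescence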
L major viab – Leishmania major promastigote growth inhibition, primary screen | Leishmania major promastigotes, resazurin fluorescence viability | inhibition, % at 10 µM | 200,000 compounds, 9% hits | AID 1063, 2008;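 note: promastigotes grown with compound for 44 hours at 28 °C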
* = called active by the depositor; · = no result given. Cut-off read from the data, not from the text of the source, unless noted: active = inhibition above about 50%; inactive = the rest.

SMILES	Avidin fluor	GSH bead fluor	ABCB1 block	PKD1 inh	ABCG2 block	L major viab
COc1cc(/C=C(/C#N)c2nc3ccccc3[nH]2)ccc1OCC(=O)Nc1ccccc1C(C)C	14	9	0	-4	-3	40
Cc1cccc(NC(=O)Cc2noc3ccccc23)c1C	4	10	1	-6	12	0
Cn1c(N/N=C/c2ccccc2)nc2sc3c(c2c1=O)CCC3	33	9	0	-3	-1	0
Cc1[nH]c(=O)c(C(=O)/C=C/c2ccccc2F)c2c1CCCC2	15	32	0	0	9	100*
O=C(CN(C(=O)CNC(=O)c1ccco1)c1ccc2c(c1)OCCO2)NC1CCCC1	11	19	0	-5	1	-6
CCOC(=O)Cc1cc(-c2ccc(OC)cc2)nc2ccc3ccccc3c12	16	7	0	-5	5	99*
O=C(Nc1ccc(Oc2ccc(NC(=O)c3ccco3)c(NC(=O)c3ccco3)c2)cc1)c1ccco1	9	24	0	-3	-2	98*
CCc1cc2c(COC(=O)c3c(C)noc3C)cc(=O)oc2cc1O	9	12	0	-11	1	86*
Oc1c(C(Nc2nc3ccccc3s2)c2ccco2)ccc2cccnc12 (centres undefined)	5	13	2	18	7	100*
CCCCC(CC)C1OCC(CN2CCCC2)O1 (centres undefined)	9	22	0	-6	2	84*
Cc1ccc(C)c(NS(=O)(=O)c2cc(C(=O)Nc3cccc(N(C)S(C)(=O)=O)c3)ccc2C)c1	12	26	0	-10	1	90*
COC(=O)CCc1nc2c(C#N)c(-c3ccc(Cl)cc3)ccn2n1	27	31	1	-2	2	-4
CN1C(C(=O)NCc2cccc(Br)c2)CC2Cn3c(nc4cc(Cl)c(Cl)cc43)C21 (centres undefined)	12	·	·	·	·	·
CN(C)CC(C)(C)CNS(=O)(=O)c1ccc(Cl)c(Cl)c1	13	12	1	-4	4	80*
COc1ccccc1-n1cnnc1SCc1csc(-c2ccccc2)n1	4	17	2	-3	5	17
COc1cc(/C=C(\C#N)c2nc3ccccc3[nH]2)c([N+](=O)[O-])cc1OCc1ccccc1	10	24	0	-9	0	90*
CCCn1c2ccc(/C(C)=N\O)cc2c2cc(/C(C)=N/O)ccc21	19	21	1	-4	10	59*
COc1cccc(NC(=S)N(CCCN2CCCC2)Cc2cccn2Cc2ccc(Cl)cc2)c1	8	18	3	-5	2	91*
CN(C)S(=O)(=O)Nc1ccc(Oc2ccccc2)cc1	25	19	0	-18	27	82*
CC(C)c1ccc(N2C(=O)CC(NNC(=O)c3cccnc3)C2=O)cc1 (centres undefined)	8	·	·	·	·	·
COc1ccc(NC(=O)c2ccc(S(=O)(=O)N3CCOCC3)cc2)c(OC)c1	32	17	0	-9	1	5
CCn1c(/C=C/c2ccccc2)nc2ccccc21	16	18	0	9	2	77*
CN(c1ccccc1)c1ccc(/C=C/[N+](=O)[O-])cc1	16	18	0	6	-3	100*
Cc1ccc(S(=O)(=O)c2nc(-c3cccs3)oc2NCCCN(C)C)cc1	2	8	0	2	-2	98*
COC(=O)C(C)(C)ONC(=O)Nc1ccccc1Cl	11	10	1	1	4	21
Cc1ccc(OCC(=O)Nc2ccc(C)c(S(=O)(=O)N3CCCCCC3)c2)c([N+](=O)[O-])n1	13	16	3	-7	16	64*
Cc1ccccc1C(=O)Oc1cccc(Nc2ncnc3ccccc23)c1	·	·	·	16	·	57*
C[N+](C)(C)CCN(Cc1ccc(Cl)cc1)c1ccccn1	34	12	1	-5	1	-5
Cc1c(-c2cccc(Cl)c2)nc2ccccc2c1C(=O)OCC(=O)Nc1ccc2c(c1)OCO2	2	6	0	-2	2	58*
